From ChEMBL document CHEMBL4765233, “From Lead to Drug Candidate: Optimization of 3-(Phenylethynyl)-1H-pyrazolo[3,4-d]pyrimidin-4-amine Derivatives as Agents for the Treatment of Triple Negative Breast Cancer” (J Med Chem, 2016) come the findings set out here.

The source made the active and inactive calls. No cut-off for these calls is given here. Bounds are passed on as bounds.

For one data set, the system named is HepG2. The data set can be described thus: Antiproliferative activity against human HepG2 cells assessed as reduction in cell viability incubated for 72 hrs by MTT assay. Format: ADME, cell-based. To be noted: HepG2, 72 h.
The subject of data set [1] is MDA-MB-231. The data set can be described thus: Antitumor activity against human MDA-MB-231 cells xenografted in SCID mouse assessed as tumor growth inhibition at 40 mg/kg, po qd for 21 days and measured every 3 days. The class given is functional. To be noted: MDA-MB-231, po, 504 h, time 21 day. The essentials: (§1)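 SCID mice (5−6 weeks) injected subcutaneously with 100 μL of cells at 5 × 10^7/mL. At 150−200 mm3 mice randomized, 6 per group. Oral compounds given in water with 25% PEG400 plus 5% DMSO; paclitaxel given 10 mg/kg/week iv. Tumor volume a×b²/2 and body weight measured every 3 days. Inhibition rate (c−d)/c×100% against vehicle control.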

Data set [2] in a line: AUC (0 to t) in Sprague-Dawley rat at 10 mg/kg, po administered via gavage by LC-MS analysis. To be noted: in vivo. The class given is ADME, organism-based. On the set-up: dose 10 mg/kg.
Data set [3] in a line: Metabolic stability in monkey liver microsomes assessed as parent compound remaining at 1 uM measured after 60 mins in presence of NADPH by HPLC-MS/MS analysis. Format: ADME, Macaca mulatta, Microsome. As to conditions: rhesus monkey, read-out: Stabilty. The essentials:
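Compound at 1 μM incubated with 0.5 mg/mL liver microsomes and 1 mM NADPH. Samples taken at 0, 10, 15, 30, 45 and 60 min and quenched with acetonitrile. After centrifugation, supernatant analysed by HPLC-MS/MS, with percent parent remaining relative to the 0 min area.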

Data set [4] concerns the target Fibroblast growth factor receptor 2 (Homo sapiens, UniProt P21802, N549H). The data set can be described thus: Inhibition of human recombinant FGFR2 N549H mutant (456 to 770 residues) using GGEEEEYFELVKKKK as substrate incubated for 40 mins in presence of [gamma33P-ATP] by radiometric scintillation counting analysis.
Data set [5] can be described thus: Inhibition of human recombinant EGFR T790M/L858R mutant (696 to end residues) using GGMEDIYFEFMGGKKK as substrate incubated for 40 mins in presence of [gamma33P-ATP] by radiometric scintillation counting analysis. The essentials:
(§2)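 Radiometric kinase assay run as an external profiling service, with ATP at the Km of each kinase. IC50 values are means of two independent experiments.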

For data set [6], the target named is Mitogen-activated protein kinase 14 (Homo sapiens, UniProt Q16539). The data set can be described thus: Inhibition of human full length recombinant p38alpha using myelin basic protein as substrate incubated for 40 mins in presence of [gamma33P-ATP] by radiometric scintillation counting analysis. The essentials: as §2
Data set [7] addresses High affinity nerve growth factor receptor (Homo sapiens, UniProt P04629). The data set can be described thus: Inhibition of human recombinant TRKA (440 to end residues) using KKKSPGEYVNIEFG as substrate incubated for 40 mins in presence of [gamma33P-ATP] by radiometric scintillation counting analysis. The gist of the method:
as §2

Another data set concerns BT-474. The data set can be described thus: Antiproliferative activity against human BT-474 cells assessed as reduction in cell viability incubated for 72 hrs by MTT assay. Format: functional, cell-based. To be noted: BT-474, 72 h. The gist of the method: (§3)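 MTT viability assay. ATCC cell lines were grown in designated medium with 10% FBS at 37 °C, 5% CO2. Cells seeded at 1500−30000 per well and incubated 24 h, then exposed to compound (0−10 μg/mL) for 72 h. MTT added for 2−4 h. Formazan dissolved in DMSO (adherent) or acidified SDS overnight (suspension), absorbance read at 570 nm. Triplicates; IC50 calculated.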

The next data set deals with MDA-MB-415. The data set can be described thus: Antiproliferative activity against human MDA-MB-415 cells assessed as reduction in cell viability incubated for 72 hrs by MTT assay. The class given is functional, cell-based. To be noted: MDA-MB-415, 72 h. The essentials: as §3
The next data set has as its system NCI-H1437. The experiment in a line: Antiproliferative activity against human NCI-H1437 cells assessed as reduction in cell viability incubated for 72 hrs by MTT assay. As to conditions: NCI-H1437, 72 h. The class given is functional, cell-based. The gist of the method:
as §3

The subject of a further data set is MIA PaCa-2. The data set can be described thus: Antiproliferative activity against human MIA PaCa-2 cells assessed as reduction in cell viability incubated for 72 hrs by MTT assay. Format: functional, cell-based. To be noted: MIA PaCa-2, 72 h. The essentials:
as §3

A further data set concerns HT-29. The data set can be described thus: Antiproliferative activity against human HT-29 cells assessed as reduction in cell viability incubated for 72 hrs by MTT assay. Format: functional, cell-based. As to conditions: HT-29, 72 h. The essentials: as §3
A further data set has as its system PLC-PRF-5. The experiment in a line: Antiproliferative activity against human PLC-PRF-5 cells assessed as reduction in cell viability incubated for 72 hrs by MTT assay. To be noted: PLC-PRF-5, 72 h. Format: functional, cell-based. The essentials:
as §3

A further data set has as its system Ramos. The data set can be described thus: Antiproliferative activity against human Ramos cells assessed as reduction in cell viability incubated for 72 hrs by MTT assay. Format: functional, cell-based. The gist of the method: as §3
The subject of data set [8] is MDA-MB-231. The experiment in a line: Induction of apoptosis in human MDA-MB-231 cells assessed as live cells at 0.01 uM incubated for 24 hrs by annexin V-FITC and propidium iodide staining based flow cytometry analysis (reference value: 96.95 %). Format: functional.
Data set [9] relates to MDA-MB-231. The data set can be described thus: Induction of apoptosis in human MDA-MB-231 cells assessed as early apoptotic cells at 0.01 uM incubated for 24 hrs by annexin V-FITC and propidium iodide staining based flow cytometry analysis (reference value: 2 %). The class given is functional.
Data set [10] has as its system MDA-MB-231. The data set can be described thus: Induction of apoptosis in human MDA-MB-231 cells assessed as live cells at 0.1 uM incubated for 24 hrs by annexin V-FITC and propidium iodide staining based flow cytometry analysis (reference value: 96.95 %). The class given is functional.
Data set [11] has as its system MDA-MB-435. The experiment in a line: Antitumor activity against human MDA-MB-435 cells xenografted in SCID mouse assessed as tumor growth inhibition administered orally once daily for 21 days and measured every 3 days. Format: functional. As to conditions: dose 10-40 mg/kg/day, time 21.0 day. The gist of the method: as §1
Data set [12] concerns MDA-MB-435. The data set can be described thus: Antitumor activity against human MDA-MB-435 cells xenografted in SCID mouse assessed as tumor growth inhibition at 40 mg/kg, po QD for 21 days and measured every 3 days. The class given is functional. As to conditions: MDA-MB-435, po, 504 h, time 21 day. The gist of the method:
as §1

Data set [13] can be described thus: Toxicity against SCID mouse xenografted with human MDA-MB-231 cells assessed as change in body weight at 10 to 40 mg/kg, po QD for 21 days and measured every 3 days. Format: organism-based. As to conditions: in vivo, 504 h, dose 10-40 mg/kg/day, time 21 day. The essentials:
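Exponential-phase cells washed and injected subcutaneously (5 × 10^6 cells in 100 μL) into 5–6-week SCID mice. At 150–200 mm3, mice randomised to groups of 6. Oral dosing daily in water with 25% PEG400 and 5% DMSO; paclitaxel 10 mg/kg weekly by tail vein. Body weight measured every 3 days and side effects checked daily.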

For a further data set, the system named is Mus musculus. The experiment in a line: In vivo inhibition of Src in SCID mouse xenografted with human MDA-MB-231 cells assessed as reduction in phosphorylation of Src in tumor tissue at 40 mg/kg, po QD for 21 days by immunohistochemical analysis. As to conditions: dose 40.0 mg/kg/day, time 21.0 day. Format: functional, organism-based. The essentials: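 Tumors taken from xenografted SCID mice dosed orally at 40 mg/kg/q.d. or given control; mice euthanized at set times. Tumors formalin-fixed and paraffin-embedded, stained by immunohistochemistry for phospho-proteins, and imaged by light microscopy.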

Data set [14] concerns MDA-MB-231. The experiment in a line: Inhibition of colony formation in human MDA-MB-231 cells at >0.1 uM treated for 12 days by crystal violet staining based visual analysis. The class given is functional. To be noted: dose microM >0.1; time 12 day. The essentials: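 MDA-MB-231 cells seeded at 5000 per well in six-well plates and treated the next day, with drug-containing medium replaced every 4 days. After 12 days, colonies fixed with methanol and stained with crystal violet, then photographed.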

Sequence of Fibroblast growth factor receptor 2 (P21802 22-821 N549H limits assumed): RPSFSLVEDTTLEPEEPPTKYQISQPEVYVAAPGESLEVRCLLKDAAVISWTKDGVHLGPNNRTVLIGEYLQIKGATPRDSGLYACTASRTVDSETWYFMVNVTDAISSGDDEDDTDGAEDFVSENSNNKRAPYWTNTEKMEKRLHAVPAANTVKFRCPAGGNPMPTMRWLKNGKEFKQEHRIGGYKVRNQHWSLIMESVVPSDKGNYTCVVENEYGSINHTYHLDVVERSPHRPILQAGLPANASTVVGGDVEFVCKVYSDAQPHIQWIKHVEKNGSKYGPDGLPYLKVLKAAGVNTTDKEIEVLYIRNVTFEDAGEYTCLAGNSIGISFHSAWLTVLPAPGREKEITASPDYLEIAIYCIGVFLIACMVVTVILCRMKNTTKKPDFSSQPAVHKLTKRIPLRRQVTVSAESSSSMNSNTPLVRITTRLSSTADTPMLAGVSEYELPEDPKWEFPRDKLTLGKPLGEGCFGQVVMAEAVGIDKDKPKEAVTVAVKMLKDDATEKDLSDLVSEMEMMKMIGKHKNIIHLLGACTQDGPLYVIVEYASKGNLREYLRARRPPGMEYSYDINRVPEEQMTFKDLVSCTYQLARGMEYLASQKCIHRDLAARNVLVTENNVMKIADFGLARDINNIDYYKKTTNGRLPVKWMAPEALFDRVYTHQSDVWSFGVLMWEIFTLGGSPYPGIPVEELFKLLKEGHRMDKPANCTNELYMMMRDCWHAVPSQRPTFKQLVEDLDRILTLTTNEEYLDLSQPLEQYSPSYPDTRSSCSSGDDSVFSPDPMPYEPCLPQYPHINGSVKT
Sequence of High affinity nerve growth factor receptor (P04629 whole entry): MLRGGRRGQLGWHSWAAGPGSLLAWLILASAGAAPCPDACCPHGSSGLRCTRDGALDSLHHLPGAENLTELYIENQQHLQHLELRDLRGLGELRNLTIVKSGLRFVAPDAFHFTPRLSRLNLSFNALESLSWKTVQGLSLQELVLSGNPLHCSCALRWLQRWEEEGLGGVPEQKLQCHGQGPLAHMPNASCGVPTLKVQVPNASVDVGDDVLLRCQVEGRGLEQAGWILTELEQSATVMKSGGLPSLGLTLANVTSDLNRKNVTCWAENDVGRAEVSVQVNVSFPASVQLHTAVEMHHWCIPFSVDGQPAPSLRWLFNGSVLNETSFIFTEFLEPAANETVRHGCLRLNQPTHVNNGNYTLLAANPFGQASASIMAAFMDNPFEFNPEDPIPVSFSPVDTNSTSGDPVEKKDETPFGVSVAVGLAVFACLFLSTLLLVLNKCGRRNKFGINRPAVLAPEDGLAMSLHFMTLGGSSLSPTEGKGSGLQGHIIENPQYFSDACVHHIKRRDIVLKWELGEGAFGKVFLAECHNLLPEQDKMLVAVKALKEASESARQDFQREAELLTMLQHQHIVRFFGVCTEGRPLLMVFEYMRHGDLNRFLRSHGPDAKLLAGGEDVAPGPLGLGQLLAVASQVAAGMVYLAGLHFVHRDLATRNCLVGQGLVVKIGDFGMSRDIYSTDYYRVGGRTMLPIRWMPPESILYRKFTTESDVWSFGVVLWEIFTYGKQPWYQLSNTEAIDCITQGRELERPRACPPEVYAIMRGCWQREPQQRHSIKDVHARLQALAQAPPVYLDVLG
Sequence of Mitogen-activated protein kinase 14 (Q16539 whole entry): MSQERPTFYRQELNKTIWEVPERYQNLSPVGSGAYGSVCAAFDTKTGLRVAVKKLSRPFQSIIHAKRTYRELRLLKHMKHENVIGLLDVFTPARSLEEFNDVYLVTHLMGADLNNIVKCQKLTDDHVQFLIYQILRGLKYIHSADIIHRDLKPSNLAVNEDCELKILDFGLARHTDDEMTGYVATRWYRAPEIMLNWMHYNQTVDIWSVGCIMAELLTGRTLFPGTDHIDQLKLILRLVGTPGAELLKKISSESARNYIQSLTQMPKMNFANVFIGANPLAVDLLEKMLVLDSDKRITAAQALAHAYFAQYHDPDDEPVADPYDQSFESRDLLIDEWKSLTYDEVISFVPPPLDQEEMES

On to `Cc1ccc(NC(=O)c2ccc(C)c(C(F)(F)F)c2)cc1C#Cc1nn([C@H]2CC[C@H](O)CC2)c2ncnc(N)c12`, for which the IC50 with HepG2 was over 10000 nM; in [4], 40 nM; in [5] it was 8 nM; in data set [6], 342 nM; in data set [7], over 10000 nM; in the data set with BT-474, over 10000 nM. The IC50 in the data set with MDA-MB-415 is 10000 nM; with NCI-H1437, 2340 nM; in the data set with MIA PaCa-2, under 600 nM; with HT-29 it was 231 nM; in the data set on PLC-PRF-5, 10000 nM; with Ramos it was 10000 nM. The inhibition in vivo at 40 mg/kg/day in the data set on MDA-MB-231 [1] and in the data set with MDA-MB-435 [12] was 100% each time. The AUC(0-t) in data set [2] is 2860 ng·h/mL. Further, in data set [3], the remaining at 1 h, 1 µM is over 90%. The Activity in the data set with MDA-MB-231 [8] is 91.3%; in the data set with MDA-MB-231 [9] it was 5.05%; with MDA-MB-231 [10], 67.94%; in the data set on MDA-MB-435 [11] it was “Dose-dependent effect”; in data set [13], “Non-Toxic”. Further, the inhibition entry with Mus musculus was “Active”. Also, the “inhibition (INH)” value in the data set on MDA-MB-231 [14] came to 100%.
